Experimental data taken from ChEMBL document CHEMBL5058577, “EUbOPEN Chemogenomics Library 2 (Multiplex)” (2022).

Test system: Fibroblast
Experiment: Multiplex assay against human fibroblast
Assay type: toxicity, cell-based
Procedure, shortened: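 Four dyes were applied at seeding to live cells: Hoechst33342, BioTracker Green Microtubule Cytoskeleton Dye, MitoTracker Red and Annexin V Alexa Fluor 680. Imaging after compound addition used a CQ1 microscope at 37°C and 5% CO2. CellPathfinder machine-learning gating then sorted cells into Hoechst high-intensity objects or normal cells, normal cells into healthy, pyknosed or fragmented nuclei, and pyknosed cells into mitotic or apoptotic, with tubulin, mitochondrial-mass and membrane-permeability phenotypes given as per cents of healthy-nucleus cells.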

[1] = 12 h, 1 µM, compound concentration 1 uM, replicate 1
[2] = 12 h, 1 µM, compound concentration 1 uM, replicate 2
[3] = 12 h, 10 µM, compound concentration 10 uM, replicate 1
[4] = 12 h, 10 µM, compound concentration 10 uM, replicate 2
[5] = 24 h, 1 µM, compound concentration 1 uM, replicate 1
[6] = 24 h, 1 µM, compound concentration 1 uM, replicate 2
[7] = 24 h, 10 µM, compound concentration 10 uM, replicate 1
[8] = 24 h, 10 µM, compound concentration 10 uM, replicate 2
[9] = 48 h, 1 µM, compound concentration 1 uM, replicate 1
[10] = 48 h, 1 µM, compound concentration 1 uM, replicate 2
[11] = 48 h, 10 µM, compound concentration 10 uM, replicate 1
[12] = 48 h, 10 µM, compound concentration 10 uM, replicate 2

CN1C[C@H](C(=O)N[C@]2(C)O[C@@]3(O)[C@@H]4CCCN4C(=O)[C@H](Cc4ccccc4)N3C2=O)C[C@@H]2c3cccc4[nH]cc(c34)C[C@H]21.CS(=O)(=O)O [DIHYDROERGOTAMINE MESYLATE]
Population Apoptotic (%) [1]: 25% | Population Fragmented Nuclei (%) [1]: 13% | Population Healthy Nuclei (%) [1]: 70% | Population Hoechst High Intensity Objects (%) [1]: 1% | Population Membrane Permeable-Phenotype (%) [1]: 1% | Population Mitochondria Different-Phenotype (%) [1]: 1% | Population Mitotic Cells (%) [1]: 75% | Population Normal (%) [1]: 98% | Population Pyknosed Nuclei (%) [1]: 16% | Population Tubulin-Different-Phenotype (%) [1]: 23% | Total Cell Count [1]: 127 | Population Apoptotic (%) [2]: 47% | Population Fragmented Nuclei (%) [2]: 32% | Population Healthy Nuclei (%) [2]: 51% | Population Hoechst High Intensity Objects (%) [2]: 7% | Population Membrane Permeable-Phenotype (%) [2]: 6% | Population Mitochondria Different-Phenotype (%) [2]: 5% | Population Mitotic Cells (%) [2]: 52% | Population Normal (%) [2]: 92% | Population Tubulin-Different-Phenotype (%) [2]: 31% | Total Cell Count [2]: 155 | Population Apoptotic (%) [3]: 57% | Population Fragmented Nuclei (%) [3]: 27% | Population Healthy Nuclei (%) [3]: 65% | Population Hoechst High Intensity Objects (%) [3]: 0% | Population Membrane Permeable-Phenotype (%) [3]: 0% | Population Mitochondria Different-Phenotype (%) [3]: 5% | Population Mitotic Cells (%) [3]: 42% | Population Normal (%) [3]: 100% | Population Pyknosed Nuclei (%) [3]: 7% | Population Tubulin-Different-Phenotype (%) [3]: 8% | Total Cell Count [3]: 92 | Population Apoptotic (%) [4]: 31% | Population Fragmented Nuclei (%) [4]: 33% | Population Healthy Nuclei (%) [4]: 45% | Population Hoechst High Intensity Objects (%) [4]: 8% | Population Membrane Permeable-Phenotype (%) [4]: 2% | Population Mitochondria Different-Phenotype (%) [4]: 0% | Population Mitotic Cells (%) [4]: 68% | Population Normal (%) [4]: 91% | Population Pyknosed Nuclei (%) [4]: 21% | Population Tubulin-Different-Phenotype (%) [4]: 42% | Total Cell Count [4]: 114 | Population Apoptotic (%) [5]: 38% | Population Fragmented Nuclei (%) [5]: 14% | Population Healthy Nuclei (%) [5]: 75% | Population Hoechst High Intensity Objects (%) [5]: 1% | Population Membrane Permeable-Phenotype (%) [5]: 0% | Population Mitochondria Different-Phenotype (%) [5]: 0% | Population Mitotic Cells (%) [5]: 61% | Population Normal (%) [5]: 98% | Population Pyknosed Nuclei (%) [5]: 10% | Population Tubulin-Different-Phenotype (%) [5]: 18% | Total Cell Count [5]: 130 | Population Apoptotic (%) [6]: 47% | Population Fragmented Nuclei (%) [6]: 30% | Population Healthy Nuclei (%) [6]: 56% | Population Hoechst High Intensity Objects (%) [6]: 4% | Population Membrane Permeable-Phenotype (%) [6]: 7% | Population Mitochondria Different-Phenotype (%) [6]: 3% | Population Mitotic Cells (%) [6]: 52% | Population Normal (%) [6]: 95% | Population Pyknosed Nuclei (%) [6]: 13% | Population Tubulin-Different-Phenotype (%) [6]: 50% | Total Cell Count [6]: 149 | Population Apoptotic (%) [7]: 55% | Population Fragmented Nuclei (%) [7]: 17% | Population Healthy Nuclei (%) [7]: 72% | Population Hoechst High Intensity Objects (%) [7]: 1% | Population Membrane Permeable-Phenotype (%) [7]: 0% | Population Mitochondria Different-Phenotype (%) [7]: 1% | Population Mitotic Cells (%) [7]: 44% | Population Normal (%) [7]: 98% | Population Pyknosed Nuclei (%) [7]: 10% | Population Tubulin-Different-Phenotype (%) [7]: 15% | Total Cell Count [7]: 89 | Population Apoptotic (%) [8]: 31% | Population Fragmented Nuclei (%) [8]: 35% | Population Healthy Nuclei (%) [8]: 43% | Population Hoechst High Intensity Objects (%) [8]: 5% | Population Membrane Permeable-Phenotype (%) [8]: 6% | Population Mitochondria Different-Phenotype (%) [8]: 0% | Population Mitotic Cells (%) [8]: 68% | Population Normal (%) [8]: 94% | Population Pyknosed Nuclei (%) [8]: 20% | Population Tubulin-Different-Phenotype (%) [8]: 46% | Total Cell Count [8]: 113 | Population Apoptotic (%) [9]: 57% | Population Fragmented Nuclei (%) [9]: 20% | Population Healthy Nuclei (%) [9]: 68% | Population Hoechst High Intensity Objects (%) [9]: 1% | Population Membrane Permeable-Phenotype (%) [9]: 0% | Population Mitochondria Different-Phenotype (%) [9]: 2% | Population Mitotic Cells (%) [9]: 42% | Population Normal (%) [9]: 98% | Population Pyknosed Nuclei (%) [9]: 10% | Population Tubulin-Different-Phenotype (%) [9]: 30% | Total Cell Count [9]: 134 | Population Apoptotic (%) [10]: 53% | Population Fragmented Nuclei (%) [10]: 38% | Population Healthy Nuclei (%) [10]: 50% | Population Hoechst High Intensity Objects (%) [10]: 5% | Population Membrane Permeable-Phenotype (%) [10]: 6% | Population Mitochondria Different-Phenotype (%) [10]: 6% | Population Mitotic Cells (%) [10]: 46% | Population Normal (%) [10]: 94% | Population Pyknosed Nuclei (%) [10]: 11% | Population Tubulin-Different-Phenotype (%) [10]: 48% | Total Cell Count [10]: 139 | Population Apoptotic (%) [11]: 63% | Population Fragmented Nuclei (%) [11]: 21% | Population Healthy Nuclei (%) [11]: 65% | Population Hoechst High Intensity Objects (%) [11]: 3% | Population Membrane Permeable-Phenotype (%) [11]: 1% | Population Mitochondria Different-Phenotype (%) [11]: 3% | Population Mitotic Cells (%) [11]: 36% | Population Normal (%) [11]: 96% | Population Pyknosed Nuclei (%) [11]: 12% | Population Tubulin-Different-Phenotype (%) [11]: 20% | Total Cell Count [11]: 91 | Population Apoptotic (%) [12]: 76% | Population Fragmented Nuclei (%) [12]: 44% | Population Healthy Nuclei (%) [12]: 44% | Population Membrane Permeable-Phenotype (%) [12]: 11% | Population Mitochondria Different-Phenotype (%) [12]: 5% | Population Mitotic Cells (%) [12]: 23% | Population Pyknosed Nuclei (%) [12]: 10% | Population Tubulin-Different-Phenotype (%) [12]: 55% | Total Cell Count [12]: 126
